Data on 6 compounds can be found in ChEMBL document CHEMBL1122774, “Tri- and tetrapeptide analogues of kinins as potential renal vasodilators” (J Med Chem, 1984).

Data set [1] relates to Canis familiaris. The experiment in a line: In vivo percent change in canine heart rate at 3 ug/Kg/min. Format: functional, Canis lupus familiaris. The method, boiled down:
(§1)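 Primary screen in anesthetized dogs (7-17 kg). Drug infused separately at 3, 30 and 300 µg/(kg min), each infusion lasting 5 min, at about 15-min intervals. Read-outs are renal blood flow, mean arterial blood pressure, heart rate, and RVR (MABP / mean RBF), as percent change. Significance thresholds are defined per number of dogs; n = 1-3 dogs.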

For data set [2], the system named is Canis familiaris. Description: In vivo percent change in canine heart rate at 30 ug/Kg/min. Format: functional, Canis lupus familiaris. The method, boiled down:
as §1

For data set [3], the system named is Canis familiaris. The experiment in a line: In vivo percent change in canine renal blood flow (RBF) at 300 ug/Kg/min. It is filed as functional, Canis lupus familiaris, Kidney. The method, boiled down: as §1
Data set [4] has as its system Canis familiaris. The experiment in a line: In vivo percent change in canine renal vascular resistance (RVR) at 3 ug/Kg/min. It is filed as functional, Canis lupus familiaris. The method, boiled down: as §1
In data set [5] the test system is Canis familiaris. The experiment in a line: In vivo percent change in canine mean arterial blood pressure (MABP) at 30 ug/Kg/min. It is filed as functional, Canis lupus familiaris. The method, boiled down: as §1
Data set [6] deals with Canis familiaris. Description: In vivo percent change in canine heart rate at 300 ug/Kg/min. Format: functional, Canis lupus familiaris. The method, boiled down:
as §1

The subject of data set [7] is Canis familiaris. Description: In vivo percent change in canine renal vascular resistance (RVR) at 300 ug/Kg/min. It is filed as functional, Canis lupus familiaris. The method, boiled down:
as §1

For data set [8], the system named is Canis familiaris. Description: In vivo percent change in canine mean arterial blood pressure (MABP) at 300 ug/Kg/min. It is filed as functional, Canis lupus familiaris. The method, boiled down:
as §1

The subject of data set [9] is Canis familiaris. Description: In vivo percent change in canine renal vascular resistance (RVR) at 30 ug/Kg/min. It is filed as functional, Canis lupus familiaris. The method, boiled down:
as §1

The subject of data set [10] is Canis familiaris. The experiment in a line: In vivo percent change in renal blood flow at 30 ug/Kg/min. Format: functional, Canis lupus familiaris, Kidney. The method, boiled down: as §1
Data set [11] deals with Canis familiaris. Description: In vivo percent change in canine renal blood flow (RBF) at 3 ug/Kg/min. Format: functional, Canis lupus familiaris, Kidney. The method, boiled down: as §1
Data set [12] has as its system Canis familiaris. The experiment in a line: Renal vasodilator activity in anesthetized dogs and percent change in mean arterial blood pressure (MABP) was determined at 3 ug/Kg/min. It is filed as functional, Canis lupus familiaris. The method, boiled down: as §1
The subject of data set [13] is Canis familiaris. Description: Renal vasodilator activity in anesthetized dogs and percent change in renal vascular resistance (RVR) was determined at 30 ug/Kg/min. It is filed as functional, Canis lupus familiaris. The method, boiled down: as §1
Data set [14] has as its system Canis familiaris. Description: Renal vasodilator activity in anesthetized dogs and percent change in renal blood flow (RBF) was determined at 3 ug/kg min. Format: functional, Canis lupus familiaris, Kidney. The method, boiled down:
as §1

A short description of data set [15]: Ratio of ED30 of iliac vascular resistant (IVR) to the ED15 of RVR (renal vascular resistance). It is filed as functional. The method, boiled down:
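Anesthetized dogs in the secondary cumulative-infusion protocol, each dose level 5 min. Selectivity ratio is the dose giving a 30% change in iliac vascular resistance divided by the RVR ED15, the cumulative dose decreasing renal vascular resistance by 15%.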

Data set [16] concerns Canis familiaris. Description: Renal vasodilator activity in anesthetized dogs and percent change in heart rate (HR) was determined at 30 ug/kg min. It is filed as functional, Canis lupus familiaris. The method, boiled down: as §1
Data set [17] has as its system Canis familiaris. Description: Renal vasodilator activity in anesthetized dogs and percent change in heart rate (HR) was determined at 3 ug/kg min. Format: functional, Canis lupus familiaris. The method, boiled down:
as §1

Data set [18] concerns Canis familiaris. Description: Renal vasodilator activity in anesthetized dogs and percent change in renal blood flow (RBF) was determined at 30 ug/kg min. It is filed as functional, Canis lupus familiaris, Kidney. The method, boiled down: as §1
The subject of data set [19] is Canis familiaris. The experiment in a line: Renal vasodilator activity in anesthetized dogs and percent change in heart rate (HR) was determined at 300 ug/kg min. It is filed as functional, Canis lupus familiaris. The method, boiled down:
as §1

Data set [20] relates to Canis familiaris. The experiment in a line: Renal vasodilator activity in anesthetized dogs and percent change in renal vascular resistance (RVR) was determined at 300 ug/kg min. Format: functional, Canis lupus familiaris. The method, boiled down: as §1
The test system of data set [21] is Canis familiaris. Description: Renal vasodilator activity in anesthetized dogs and percent change in mean arterial blood pressure (MABP) was determined at 300 ug/kg min. It is filed as functional, Canis lupus familiaris. The method, boiled down: as §1
The subject of data set [22] is Canis familiaris. Description: Compound was evaluated for renal vasodilator activity and represented as ED15 (intravenous administration). Format: functional. To be noted: Canis lupus familiaris. The method, boiled down:
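Secondary protocol in anesthetized dogs with iv infusion at progressively increasing rates, each level infused 5 min. Potency is the cumulative dose (µg/kg) that lowered renal vascular resistance (MABP / mean RBF) by 15%. Minimum change needed for significance (p = 0.95) is 16% for RVR.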

In data set [23] the test system is Canis familiaris. The experiment in a line: Renal vasodilator activity in anesthetized dogs and percent change in renal vascular resistance (RVR) was determined at 3 ug/kg min. Format: functional, Canis lupus familiaris. The method, boiled down: as §1
Data set [24] is described as follows: Ratio of ED20 of MABP (mean arterial blood pressure) to the ED15 of RVR ( renal vascular resistance). Format: functional. The method, boiled down: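 Anesthetized dogs in the secondary cumulative-infusion protocol, each dose level 5 min. Selectivity ratio is the dose giving a 20% change in mean arterial blood pressure divided by the cumulative dose lowering renal vascular resistance 15% (RVR ED15).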

The test system of data set [25] is Canis familiaris. Description: Renal vasodilator activity in anesthetized dogs and percent change in mean arterial blood pressure (MABP) was determined at 3 ug/kg min. It is filed as functional, Canis lupus familiaris. The method, boiled down:
as §1

Data set [26] concerns Canis familiaris. Description: Renal vasodilator activity in anesthetized dogs and percent change in renal vascular resistance (RVR) was determined at 30 ug/kg min. It is filed as functional, Canis lupus familiaris. The method, boiled down: as §1
Data set [27] has as its system Canis familiaris. The experiment in a line: Renal vasodilator activity in anesthetized dogs and percent change in renal blood flow (RBF) was determined at 300 ug/kg min. Format: functional, Canis lupus familiaris, Kidney. The method, boiled down:
as §1

The subject of data set [28] is Canis familiaris. Description: Renal vasodilator activity in anesthetized dogs and percent change in mean arterial blood pressure (MABP) was determined at 30 ug/kg min. Format: functional, Canis lupus familiaris. The method, boiled down:
as §1

In data set [29] the test system is Canis familiaris. The experiment in a line: In vivo percent change in canine renal blood flow (RBF) at 30 ug/Kg/min. It is filed as functional, Canis lupus familiaris, Kidney. The method, boiled down: as §1
The nature of data set [30]: Average max percent decrease in RVR (renal vascular resistance) was determined. The method, boiled down:
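Secondary protocol in anesthetized dogs. Drug given as iv infusion at progressively increasing rates, each dose level for 5 min. The maximum effect is taken as the largest percent decrease in renal vascular resistance (RVR) reached with the compound. RVR is calculated as mean arterial blood pressure / mean renal blood flow.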

`COc1ccc(CC(C)(NC(=O)[C@@H]2CCCN2C(=O)CCCc2ccccc2)C(=O)N[C@@H](CCCN=C(N)N)C(=O)O)cc1OC` (stereo partly drawn): the Change with Canis familiaris [1] was 4.5%; in the data set with Canis familiaris [2], 1%; with Canis familiaris [3], 5%; with Canis familiaris [4] it was -8.5%; in the data set with Canis familiaris [5], -1%; with Canis familiaris [6], 2.5%. Further, the Change in the data set on Canis familiaris [7] was -7%; with Canis familiaris [8], -2%; with Canis familiaris [9] it was -8.5%; in the data set with Canis familiaris [10], 8.5%; with Canis familiaris [11], 7.5%; in the data set on Canis familiaris [12], -2%.

For the compound `CC(Cc1ccccc1)(NC(=O)[C@@H]1CCCN1C(=O)CCCc1ccccc1)C(=O)NCCCN.Cl` (stereo partly drawn), the Change in the data set on Canis familiaris [1] is -1.5%; in the data set on Canis familiaris [2] it was 0.3%; in the data set on Canis familiaris [3] it was 10%; in the data set with Canis familiaris [13] it was -6%; with Canis familiaris [4] it was -3.5%; with Canis familiaris [5], -0.5%. In addition, the Change in the data set on Canis familiaris [6] is given as 0.5%; in the data set on Canis familiaris [7], -11.5%; in the data set with Canis familiaris [8], -3.5%; in the data set with Canis familiaris [10] it was 5.5%; in the data set on Canis familiaris [11] it was 4%; with Canis familiaris [12], 0%.

On to H-FSPFR-OH, for which the Change with Canis familiaris [14] is listed as 3%; in the data set with Canis familiaris [16], 0%; in the data set with Canis familiaris [17], 0.8%; in the data set with Canis familiaris [18], 6.5%; in the data set with Canis familiaris [19] it was 4.8%; in the data set with Canis familiaris [20] it was -24.8%. Besides, the Change with Canis familiaris [21] was -5.7%; with Canis familiaris [23], -3.8%; in the data set on Canis familiaris [25] it was -1.2%; in the data set on Canis familiaris [26] it was -5.1%; in the data set on Canis familiaris [27], 26.2%; in the data set on Canis familiaris [28], 0.5%. For the same compound, the Ratio in data set [15] is > 1160; in data set [24], >1158. Also, in the data set on Canis familiaris [22], the ED15 amounted to 0.0052 mg/kg.

With `CC(CN[C@@H](CCCN=C(N)N)C(=O)O)(Cc1ccccc1)NC(=O)[C@@H]1CCCN1C(=O)CCCc1ccccc1` (stereo partly drawn), the Change in the data set with Canis familiaris [1] was 0%; with Canis familiaris [2], -7%; in the data set on Canis familiaris [3], 4%; in the data set with Canis familiaris [13], -9%; in the data set with Canis familiaris [4], -12%; in the data set with Canis familiaris [5], 0%. In addition, the Change is -23% in the data set with Canis familiaris [6]; -4% with Canis familiaris [7]; 8% in the data set with Canis familiaris [8]; 10% in the data set with Canis familiaris [10]; 11% in the data set on Canis familiaris [11]; -2% with Canis familiaris [12].

As for `CC(Cc1ccccc1)(NC(=O)[C@@H]1CCCN1C(=O)CC12CC3CC(CC(C3)C1)C2)C(=O)N[C@@H](CCCN=C(N)N)C(=O)O` (stereo partly drawn), the Ratio is 0 in data set [15] and >84 in [24]. Further, the Change in the data set on Canis familiaris [1] is 3.5%; with Canis familiaris [2], 0.5%; in the data set on Canis familiaris [3], -14%; with Canis familiaris [4] it was -11.5%; in the data set on Canis familiaris [5], 1%; in the data set with Canis familiaris [6], 2%. The Change is given as 0.5% with Canis familiaris [29]; 21.5% in the data set with Canis familiaris [7]; 3% in the data set on Canis familiaris [8]; -0.5% with Canis familiaris [9]; 13% with Canis familiaris [11]; -0.5% with Canis familiaris [12]. The compound also came in with an ED15 with Canis familiaris [22] of 0.072 mg/kg. For the same compound, the Decrease in [30] is recorded as 19%.

In the case of `CC(Cc1ccc(O)cc1)(NC(=O)[C@@H]1CCCN1C(=O)CCCc1ccc(O)cc1)C(=O)N[C@@H](CCCN=C(N)N)C(=O)O` (stereo partly drawn), the Change in the data set on Canis familiaris [14] is recorded as 20%; in the data set with Canis familiaris [16], -7.5%; in the data set on Canis familiaris [17] it was 3.5%; with Canis familiaris [18], 28%; with Canis familiaris [19], 2.4%; in the data set on Canis familiaris [20], -17%. Further, the Change is reported as 1% with Canis familiaris [21]; -19% in the data set on Canis familiaris [23]; -2.5% in the data set on Canis familiaris [25]; -20% in the data set on Canis familiaris [26]; 28% in the data set with Canis familiaris [27]; -3% in the data set with Canis familiaris [28]. The Ratio was < 9 in data set [15] and >1665 in data set [24]. This compound came in with an ED15 in the data set on Canis familiaris [22] of 0.0455 mg/kg. Also, the Decrease in [30] is reported as 16%.
